96 molecules from ChEMBL document CHEMBL4513216, “Probing the Open Global Health Chemical Diversity Library for Multistage-Active Starting Points for Next-Generation Antimalarials” (ACS Infect Dis, 2020) can be followed below.

The nature of this data set: Toxicity liver stage against HepG2, at 10uM. Further details: test concentration 10 uM, cell line HepG2-A16-CD81EGFP. As to conditions: human, HepG2-A16-CD81EGFP cells; read-out: INHIBITION
Type of data set: cell-based. Put shortly: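 Uninfected HepG2-A16-CD81EGFP cells, 3 × 10^3 per well, 1536-well, plated on prespotted compound at 10 μM final, parasite-free screening media added to match infected plates; puromycin 10 μM positive, DMSO 0.5% negative; run in parallel with 48 h PbLuc assay at 37 °C, 5% CO2; viability by CellTiter-Glo luminescence, normalized to controls.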
Turning to `COCCOc1ccnc(-c2noc([C@@H]3CCCN3C)n2)c1`, the cytotoxicity at 10 µM was -7.18%.
On to `CC(C)(C)CN1CCC[C@H]1c1nc(-c2cncnc2N)no1`, for which the cytotoxicity at 10 µM is -3.66%.
The figure for `COC(=O)[C@@H]1Cc2c[nH]c3cccc(c23)[C@H](CC(C)C)N1` is 9.57%.
The same measure for `CN1CCC(N[C@@H]2CO[C@H](CNC(=O)C3CCCC3)[C@H]2O)CC1`: -4.63%; for `CC[C@H]1CN2CC[C@H]1C[C@@H]2CNC(=O)c1ccco1`: 3.46%.
The same measure for `CCOC(=O)[C@H]1[C@@H](O)C(=O)N(C)C12CCN(C(=O)OC)CC2`: -0.817%.
As for `CCOC(=O)CNC(=O)N1CCC(OC)c2ccccc2N(C)C(=O)C1` (stereo unspecified), the cytotoxicity at 10 µM worked out at 3.36%.
With `COc1ccc2c3c1CN(S(C)(=O)=O)CC3=CC(C)(C)CO2`, the cytotoxicity at 10 µM was found to be 7.77%.
The figure for `CC(C)OCC(=O)Nc1ccc(Oc2ccc3c(c2)OCO3)nc1` is -13.1%.
The figure for `Cc1cc(=O)n(CCNS(=O)(=O)c2ccc(F)c(Cl)c2)cn1` is 1.18%; for `COc1ncccc1CN1CCc2[nH]nc(C(=O)N(C)C)c2C1` it is 1.55%; for `CCOCC1c2c(ncn2C(C)C)CCN1C(=O)CC` (stereo unspecified) it is 4.17%.
Take `Cc1cnc(N2CCC[C@@H]3CN(S(C)(=O)=O)C[C@@H]32)nc1`: the cytotoxicity at 10 µM is 9.34%.
`CN1CCN([C@@H]2CN(C(=O)c3ccnnc3)[C@@H]3CCCO[C@H]23)CC1`: the cytotoxicity at 10 µM turned out to be 7.16%.
For the molecule `CCS(=O)(=O)N1CCC2(CC1)CC(OCC1CC1)CO2` (stereo unspecified), the cytotoxicity at 10 µM turned out to be 7.92%.
The figure for `Nc1nc2c(s1)C(c1c(F)cccc1Cl)CC(=O)N2` (stereo unspecified) is 4.21%; for `CCC1=NC(SCC(=O)c2ccc(Cl)cc2)c2cc(CC)sc2N1` (stereo unspecified) it is 8.16%; for `Cc1nn(C)c2cn(CC(=O)N3CCN(c4ccccn4)CC3)nc12` it is 3.57%.
The same measure for `Cc1nc2[nH]cnc(NCCN3CCCC3)c-2n1`: -12%; for `CCn1cc(C(=O)n2nc(C)cc2C)c(S(=O)(=O)N2CCCCC2)n1`: -3.81%.
The figure for `Cc1ccn(-c2ccnc(N3CCSCC3)n2)n1` is 9.87%.
`Cc1cc(NC(=O)CN2C(=O)CC(C)(C)c3ccccc32)no1`: the cytotoxicity at 10 µM is -3.29%.
The figure for `CCn1cc(CN2CCC(c3ncc(Cl)cc3S(C)(=O)=O)CC2)c(C)n1` is 5.68%; for `COc1c(CNCCc2c[nH]c3ccccc23)c(C)nn1C` it is 15%.
As to `CCc1ccc(S(=O)(=O)Nc2cnccc2C)s1`, the cytotoxicity at 10 µM was -3.63%.
The same measure for `CN1CCN(C)C(CNC(=O)N(C)Cc2ccc(Cl)c(F)c2)C1` (stereo unspecified): 6.32%; for `CNc1ncc(C(=O)N2CCCC(Cc3ccccc3OC)C2)s1` (stereo unspecified): -0.094%.
On to `Cc1cc(C)n(CC(C)CNC(=O)N(C)Cc2cc(C)on2)n1` (stereo unspecified), for which the cytotoxicity at 10 µM was -10.2%.
The same measure for `Cc1ccc(C(=O)N2CCN(c3ncnc4nc(N)ccc34)CC2)cc1`: 8.88%.
The same measure for `COC(=O)CN(C(=O)c1cccc(F)c1Cl)c1cccc(C)n1`: 9.5%.
The figure for `O=C(c1ccoc1)N1CCC(O)(C(F)(F)F)CC1` is 3.88%; for `CCC1CN(CCCO)c2ccccc2O1` (stereo unspecified) it is -7.24%.
Take `COC1CCCN(C(=O)NCc2ccc(C(=O)N(C)C(C)C)cc2)C1` (stereo unspecified): the cytotoxicity at 10 µM was -24.8%.
The figure for `CN(C(=O)c1ccncc1F)c1ccccc1S(C)(=O)=O` is 2.23%; for `COc1ccccc1N(C)S(=O)(=O)c1cc(C(=O)O)cs1` it is -5.82%; for `CC(C)CCn1ccc(NC(=O)N2CCCC2C(C)(C)O)n1` (stereo unspecified) it is 5.07%.
The same measure for `COc1ccc(CNCCc2cc(F)cc3c2OCOC3)c(OC)c1`: -3.41%; for `CC(CN1CCOCC1)NC(=O)c1cc(Cl)c2c(c1)OCO2` (stereo unspecified): -2.35%; for `Cc1csc(N2CCN(Cc3nccn3C)CC2C)n1` (stereo unspecified): -0.274%.
Regarding `CN(C)c1cc(C(=O)NCC2(c3cccc(F)c3)CCOCC2)ccn1`, the cytotoxicity at 10 µM was found to be 8.8%.
The figure for `CCN(CCc1nccs1)C(=O)c1ncoc1C` is 11.3%.
On to `Cc1nc(CNc2ccc(C(=O)NCc3ccco3)cc2C)no1`, for which the cytotoxicity at 10 µM turned out to be 5.38%.
The same measure for `Cc1cc(C)n(-c2ccc(C(=O)NCC(c3cccs3)N(C)C)cc2)n1` (stereo unspecified): 4.58%; for `Cc1nnc(CN(Cc2ccc(Cl)c(Cl)c2)C(C)C)o1`: 4.91%; for `CNC(=O)c1ccc2c(c1O)OC(C)(C)C2`: -6.08%.
The figure for `CC(C)c1nnc2n1CCN(C(=O)c1ccc3c(c1)NC(=O)CO3)C2` is 7.07%; for `CCN1CC(C(=O)NC(C)(C)CNC(=O)OC(C)(C)C)CC1=O` (stereo unspecified) it is 7.79%; for `CCC(C)NC(=O)c1ccccc1-n1cnnn1` (stereo unspecified) it is 13%.
The same measure for `Cc1ccc2ncnc(N3CCOCC3c3c(C)nn(C)c3C)c2c1` (stereo unspecified): 12.2%; for `CCN(Cc1nc(C(C)C)no1)Cc1cccs1`: -8.57%; for `CC1Cc2ccccc2N1Cc1occc1C(=O)OCC(N)=O` (stereo unspecified): -9.18%.
Take `CC(C)c1ccc(-c2nnn(CCNS(C)(=O)=O)n2)cc1`: the cytotoxicity at 10 µM is -3.51%.
The same measure for `CC(=O)c1c(F)cccc1N1CCC(CS(N)(=O)=O)CC1`: -7.79%.
The figure for `Cc1nc(C)n(CC2CN(CC(=O)Nc3nccs3)CCO2)n1` (stereo unspecified) is -13.8%; for `CCN1Cc2c(C(=O)NC(C)C(C)C)ncn2-c2ccccc2S1(=O)=O` (stereo unspecified) it is -66.3%.
The figure for `Cc1nc(NCC2CC2)nc2c1COCC21CCN(C(=O)NC(C)C)C1` (stereo unspecified) is -83.2%; for `CC(C)NC(=O)C1CN(C(=O)c2ccccc2)CC12CCOCC2` (stereo unspecified) it is -82.6%; for `C[C@@H]1CN(C(=O)c2cn(CCN3CCCCC3)nn2)C[C@H](C)O1` it is 4.89%.
Consider `CCN(CC)Cc1cc(C(=O)N2CCCC(CC)(C(=O)O)C2)c(C)o1` (stereo unspecified), for which the cytotoxicity at 10 µM was found to be 7.25%.
With `CCCn1ccnc1-c1nccn1CCC(N)=O`, the cytotoxicity at 10 µM was -10.3%.
The same measure for `O=C(O)c1cc(-n2cc3c(n2)CCC3)cc(S(=O)(=O)NC2CCCC2)c1`: -2.05%.
The same measure for `NC(=O)NCC(=O)N1CCCC(OCc2cccnc2)C1` (stereo unspecified): -1.53%; for `CC(C)Oc1ccc2c(NC(=O)CNC(N)=O)nn(CC(F)(F)F)c2c1`: -5.89%; for `CCN(Cc1cnc(-c2ccccn2)nc1)C1CCS(=O)(=O)C1` (stereo unspecified): -5.24%.
The figure for `COCCn1cncc1CN1CCCC(C)(c2ccccc2)C1` (stereo unspecified) is 0.363%; for `CCn1nc(C(=O)N2CCNCC2C(=O)Nc2ccc(C)nc2)cc1C` (stereo unspecified) it is 10.2%.
Regarding `CC[C@@]1(O)CCN(c2ncc(Cl)cc2C(F)(F)F)C[C@H]1O`, the cytotoxicity at 10 µM stood at 11.6%.
The same measure for `c1cncc(NCCNC2CCSC2)c1` (stereo unspecified): -3.22%; for `CN(C)c1ncnc2c1CCN(C(=O)CN1CCCCC1)C2`: -0.747%.
The same measure for `CN(C)C(=O)CCC1CCCN(Cc2ccc(-c3cccnc3)cc2)C1` (stereo unspecified): 4.96%.
`COc1c(F)cc(F)cc1-c1nc2c([nH]1)CCNC2`: the cytotoxicity at 10 µM is 3.94%.
The figure for `COc1cccc(-c2cc(NCCO)nc3[nH]ccc23)n1` is 4.46%; for `O=S1(=O)COCCN1Cc1ccc(F)c(F)c1` it is 3.42%; for `CC(=O)NC(C(=O)N1CCn2cncc2C1)C(C)C` (stereo unspecified) it is -14.7%.
The same measure for `Cc1nc[nH]c1-c1nccn1CCCN(C)C`: 5.05%; for `CCC(C)Sc1ncc(-c2c(C#N)c(N)nc3c2COCC3)cn1` (stereo unspecified): 15.1%; for `Cc1nc2c(N3CCC(O)(Cn4ccnc4)CC3)ncnc2o1`: 6.35%.
For `O=C1CCC(C(=O)N(Cc2ccsc2)CC2CCCO2)=NN1` (stereo unspecified), the cytotoxicity at 10 µM was -7.97%.
The same measure for `CCN1CCCC(c2c(-c3ccccc3)ncn2Cc2csc(N)n2)C1` (stereo unspecified): -0.386%; for `NCCc1n[nH]c(=O)n1-c1cccc2ccccc12`: 3.96%; for `Cc1ccsc1-c1nc(CN(C)Cc2noc(C(C)C)n2)c(C)o1`: -5.85%.
Turning to `Cc1nccn1CCCC(=O)N1CCC2(CCC(=O)N(C(C)C)C2)CC1`, the cytotoxicity at 10 µM was -10.8%.
The figure for `CCn1nc(CNC(=O)C2CC(=O)N(C3CCCC3)C2)c2ccccc21` (stereo unspecified) is -25.8%.
Regarding `O=S(=O)(NCC1CCOc2ccccc2C1)N1CCOCC1` (stereo unspecified), the cytotoxicity at 10 µM was -9.75%.
The same measure for `COCC1CCCN(C(=O)c2cc(Cn3ccc4ccccc43)[nH]n2)C1` (stereo unspecified): -11.5%; for `Cc1nc(CN2CCCC(Cn3cncn3)C2)nc2ccccc12` (stereo unspecified): -16.2%.
The same measure for `CCOc1ncccc1CNC(=O)c1c(C)oc(C)c1C`: -3.75%; for `O=C(C1CCOCC1)N1CCc2ncc(CN3CCCC3)n2CC1`: -76.1%; for `COCCN1CCCn2cnc(CNC(=O)N(C)C)c2C1`: 4.47%.
The same measure for `CO[C@H]1CCN(Cc2cccc(C)n2)[C@@H]2CN(Cc3cccnc3)C[C@H]12`: -11.3%.
In the case of `CN(C)CCN1C(=O)CCC12CCN(Cc1cccs1)CC2`, the cytotoxicity at 10 µM is 3.88%.
The figure for `c1cnc2c(c1)cc([C@H]1CCCO1)n2CCN1CCOCC1` is -11.3%.
As to `CC(C)NC(=O)CC1COC2(CCN(Cc3cccs3)CC2)C1` (stereo unspecified), the cytotoxicity at 10 µM was determined as 4.57%.
`O=C(CCc1ccccc1)N1C[C@@H]2CN(Cc3ccoc3)CCO[C@@H]2C1`: the cytotoxicity at 10 µM was -77.8%.
`COc1ncccc1CN1C[C@H]2C[C@@H](C(=O)NCC3CC3)N(C)[C@H]2C1`: the cytotoxicity at 10 µM is -2.54%.
Regarding `CC(C)=CCN1C[C@@H]2CC[C@H]1CN(CCC(=O)NCc1ccco1)C2`, the cytotoxicity at 10 µM was -3.08%.
